Values after ≈ are worked out from the molar mass of the structure shown.
Key:
[1] = target: T1, Amine oxidase [flavin-containing] B (Rattus norvegicus, UniProt P19643); assay: Inhibition of Monoamine oxidase B in rat primary hepatocytes; format: cell-based, Hepatocyte
T1 sequence (P19643 whole entry): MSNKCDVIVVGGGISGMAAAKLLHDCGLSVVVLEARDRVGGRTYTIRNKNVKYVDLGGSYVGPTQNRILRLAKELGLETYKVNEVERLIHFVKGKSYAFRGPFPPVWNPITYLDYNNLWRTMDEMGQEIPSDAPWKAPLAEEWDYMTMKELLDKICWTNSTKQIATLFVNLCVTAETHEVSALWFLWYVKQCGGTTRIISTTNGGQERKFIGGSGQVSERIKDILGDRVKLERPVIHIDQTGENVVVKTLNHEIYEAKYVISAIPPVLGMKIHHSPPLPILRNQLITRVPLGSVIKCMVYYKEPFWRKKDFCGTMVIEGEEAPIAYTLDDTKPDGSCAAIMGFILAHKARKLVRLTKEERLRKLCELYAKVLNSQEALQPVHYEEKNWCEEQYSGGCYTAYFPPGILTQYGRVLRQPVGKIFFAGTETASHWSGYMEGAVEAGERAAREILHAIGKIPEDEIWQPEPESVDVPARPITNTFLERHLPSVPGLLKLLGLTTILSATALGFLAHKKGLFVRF

Rattus norvegicus = species: Rattus norvegicus; assay: Inhibition of mitochondrial protein synthesis (MPS) in rat heart mitochondria; format: functional
Outline: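 Rat heart mitochondria were incubated at 1 mg/mL protein (Bradford) in buffer with translation components (ADP, amino acids). Incorporation of S35 methionine was followed for 1 h at 30 °C, then quenched with cold 5% TCA/5 mM methionine. Triplicate aliquots were filtered, washed and counted. Compounds were tested at 6–7 concentrations, ≤1% organic. IC50 came from the linear portion of the percent-of-control curve, as the mean of ≥2 experiments.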

Moraxella catarrhalis = assay: Minimum inhibitory concentration measured against Moraxella catarrhalis; format: functional
Staphylococcus aureus = assay: Minimum inhibitory concentration measured against Staphylococcus aureus; format: functional
[2] = test system: Staphylococcus epidermidis; assay: Minimum inhibitory concentration measured against Staphylococcus epidermidis; format: functional
Streptococcus pneumoniae = assay: Minimum inhibitory concentration measured against Streptococcus pneumoniae; format: functional
Enterococcus faecium = assay: Minimum inhibitory concentration measured against Enterococcus faecium; format: functional

Row | Compound | IC50 [1] [µM] | IC50 (Rattus norvegicus) [µM] | MIC (Moraxella catarrhalis) [µg/mL] | MIC (Staphylococcus aureus) [µg/mL] | MIC [2] [µg/mL] | MIC (Streptococcus pneumoniae) [µg/mL] | MIC (Enterococcus faecium) [µg/mL]
1 | CC(=O)NC[C@H]1CN(c2ccc(/C=C/c3cccnc3)c(F)c2)C(=O)O1 | 59 | 7.8 | 16 (≈ 45 µM) | 4 (≈ 11.3 µM) | 2 (≈ 5.63 µM) | 16 (≈ 45 µM) | 2 (≈ 5.63 µM)
2 | CC(=O)NC[C@H]1CN(c2ccc(/C=C(\Br)c3ccco3)c(F)c2)C(=O)O1 |  |  | 1 (≈ 2.36 µM) | 1 (≈ 2.36 µM) | 0.25 (≈ 0.591 µM) | 0.5 (≈ 1.18 µM) | 0.5 (≈ 1.18 µM)
3 | CC(=O)NC[C@H]1CN(c2ccc(/C=C(\Br)c3cccc(N)c3)c(F)c2)C(=O)O1 |  |  | 8 (≈ 17.8 µM) | 2 (≈ 4.46 µM) | 1 (≈ 2.23 µM) | 2 (≈ 4.46 µM) | 2 (≈ 4.46 µM)
4 | CC(=O)NC[C@H]1CN(c2ccc(/C=C(\Br)c3cccnc3)c(F)c2)C(=O)O1 | 121 | 12 | 8 (≈ 18.4 µM) | 2 (≈ 4.61 µM) | 1 (≈ 2.3 µM) | 1 (≈ 2.3 µM) | 2 (≈ 4.61 µM)
5 | COc1ccncc1/C(Br)=C/c1ccc(N2C[C@H](CNC(C)=O)OC2=O)cc1F |  |  | 32 (≈ 68.9 µM) | 8 (≈ 17.2 µM) | 4 (≈ 8.62 µM) | 2 (≈ 4.31 µM) | 2 (≈ 4.31 µM)
6 | CC(=O)NC[C@H]1CN(c2ccc(/C=C(\Br)c3cccc(C(N)=O)c3)c(F)c2)C(=O)O1 |  |  | 16 (≈ 33.6 µM) | 4 (≈ 8.4 µM) | 4 (≈ 8.4 µM) | 4 (≈ 8.4 µM) | 2 (≈ 4.2 µM)
7 | CC(=O)NC[C@H]1CN(c2ccc(/C=C(\Br)c3ccccc3)c(F)c2)C(=O)O1 | < 9.4 | > 300 | 128 (≈ 295 µM) | 16 (≈ 36.9 µM) | 16 (≈ 36.9 µM) | 2 (≈ 4.62 µM) | 16 (≈ 36.9 µM)
8 | CC(=O)NC[C@H]1CN(c2ccc(/C=C(\Br)c3cccc(NC(C)=O)c3)c(F)c2)C(=O)O1 |  |  | 64 (≈ 131 µM) | 4 (≈ 8.16 µM) | 2 (≈ 4.08 µM) | 2 (≈ 4.08 µM) | 2 (≈ 4.08 µM)
9 | CC(=O)NC[C@H]1CN(c2ccc(/C=C(\F)c3cncc(C#N)c3)c(F)c2)C(=O)O1 | > 300 | < 0.1 | 4 (≈ 10 µM) | 1 (≈ 2.51 µM) | 0.5 (≈ 1.26 µM) | ≤ 0.125 | 1 (≈ 2.51 µM)
10 | CC(=O)NC[C@H]1CN(c2ccc(/C=C(\Br)c3cccc(CO)c3)c(F)c2)C(=O)O1 | > 150 | 8 | 4 (≈ 8.63 µM) | 2 (≈ 4.32 µM) | 1 (≈ 2.16 µM) | 1 (≈ 2.16 µM) | 0.5 (≈ 1.08 µM)
11 | CC(=O)NC[C@H]1CN(c2ccc(/C=C(\Br)c3ccc(C#N)cc3)c(F)c2)C(=O)O1 | > 150 | 76 | > 128 | 4 (≈ 8.73 µM) | 1 (≈ 2.18 µM) | 0.5 (≈ 1.09 µM) | 2 (≈ 4.36 µM)
12 | CC(=O)NC[C@H]1CN(c2ccc(/C=C(\Br)c3cncc(C#N)c3)c(F)c2)C(=O)O1 | > 300 | 1.3 | 2 (≈ 4.35 µM) | 1 (≈ 2.18 µM) | 0.25 (≈ 0.544 µM) | ≤ 0.125 | < 0.125
13 | CC(=O)NC[C@H]1CN(c2ccc(/C=C(\F)c3nnn(C)n3)c(F)c2)C(=O)O1 | > 300 | 4.9 | 32 (≈ 84.6 µM) | 8 (≈ 21.1 µM) | 1 (≈ 2.64 µM) | 2 (≈ 5.29 µM) | 4 (≈ 10.6 µM)
14 | CC(=O)NC[C@H]1CN(c2ccc(/C=C(\F)c3cncnc3)c(F)c2)C(=O)O1 | 475 |  | 4 (≈ 10.7 µM) | 2 (≈ 5.34 µM) | 1 (≈ 2.67 µM) | 1 (≈ 2.67 µM) | 2 (≈ 5.34 µM)
15 | CC(=O)NC[C@H]1CN(c2ccc(/C=C(\F)S(=O)(=O)c3ccccc3)c(F)c2)C(=O)O1 |  |  | 64 (≈ 147 µM) | 8 (≈ 18.3 µM) | 8 (≈ 18.3 µM) | 8 (≈ 18.3 µM) | 8 (≈ 18.3 µM)
16 | CC(=O)NC[C@H]1CN(c2ccc(/C=C(\F)c3cccc(C=O)c3)c(F)c2)C(=O)O1 | > 300 | 9.9 | 64 (≈ 160 µM) | 1 (≈ 2.5 µM) | 0.5 (≈ 1.25 µM) | 4 (≈ 9.99 µM) | 1 (≈ 2.5 µM)
17 | CC(=O)NC[C@H]1CN(c2ccc(/C=C(\F)c3cccc(C#N)c3)c(F)c2)C(=O)O1 | > 300 | > 300 | > 128 | > 128 | 128 (≈ 322 µM) | 2 (≈ 5.03 µM) | > 128
18 | CC(=O)NC[C@H]1CN(c2ccc(/C=C(\Br)c3c(C)oc[n+]3C)c(F)c2)C(=O)O1 | 21 | 54 | 64 | 32 | 16 | 8 | 32
19 | CC(=O)NC[C@H]1CN(c2ccc(/C=C\F)c(F)c2)C(=O)O1 |  |  | 32 (≈ 108 µM) | 8 (≈ 27 µM) | 8 (≈ 27 µM) | 2 (≈ 6.75 µM) | 8 (≈ 27 µM)
20 | CC(=O)NC[C@H]1CN(c2ccc(/C=C(\Br)c3ccncc3)c(F)c2)C(=O)O1 | 186 | 14 | 16 (≈ 36.8 µM) | 8 (≈ 18.4 µM) | 2 (≈ 4.61 µM) | 1 (≈ 2.3 µM) | 1 (≈ 2.3 µM)
21 | CC(=O)NC[C@H]1CN(c2ccc(/C=C(\Br)c3ccc(C(C)=O)cc3)c(F)c2)C(=O)O1 |  |  | 128 (≈ 269 µM) | 64 (≈ 135 µM) | 64 (≈ 135 µM) | 1 (≈ 2.1 µM) | 32 (≈ 67.3 µM)
22 | CC(=O)NC[C@H]1CN(c2ccc(/C=C(\Br)c3cccc(C#N)c3)c(F)c2)C(=O)O1 | > 150 | 24 | 1 (≈ 2.18 µM) | 0.25 (≈ 0.546 µM) | 0.125 (≈ 0.273 µM) | 0.25 (≈ 0.546 µM) | 0.125 (≈ 0.273 µM)
23 | CC(=O)NC[C@H]1CN(c2ccc(/C=C(\Br)c3ccc(C(C)=O)s3)c(F)c2)C(=O)O1 |  |  | 2 (≈ 4.16 µM) | 1 (≈ 2.08 µM) | 0.5 (≈ 1.04 µM) | 0.5 (≈ 1.04 µM) | 0.5 (≈ 1.04 µM)
24 | COc1ccc(C(C)C)cc1/C(Br)=C/c1ccc(N2C[C@H](CNC(C)=O)OC2=O)cc1F |  |  | 32 (≈ 63.3 µM) | > 128 | > 128 | 64 (≈ 127 µM) | > 128
25 | CC(=O)NC[C@H]1CN(c2ccc(/C=C(\F)c3nccs3)c(F)c2)C(=O)O1 | < 9.4 |  | 8 (≈ 21.1 µM) | 2 (≈ 5.27 µM) | 2 (≈ 5.27 µM) | 2 (≈ 5.27 µM) | 2 (≈ 5.27 µM)
26 | CC(=O)NC[C@H]1CN(c2ccc(/C=C(\F)c3cnc(N)nc3)c(F)c2)C(=O)O1 |  |  | 32 (≈ 82.2 µM) | 16 (≈ 41.1 µM) | 4 (≈ 10.3 µM) | 8 (≈ 20.5 µM) | 8 (≈ 20.5 µM)
27 | CC(=O)NC[C@H]1CN(c2ccc(/C=C(\Br)c3cccc(C(C)=O)c3)c(F)c2)C(=O)O1 |  |  | 4 (≈ 8.42 µM) | 2 (≈ 4.21 µM) | 1 (≈ 2.1 µM) | 1 (≈ 2.1 µM) | 1 (≈ 2.1 µM)
28 | CC(=O)NC[C@H]1CN(c2ccc(/C=C(/F)c3cccnc3)c(F)c2)C(=O)O1 |  |  | 32 (≈ 85.7 µM) | 8 (≈ 21.4 µM) | 4 (≈ 10.7 µM) | 4 (≈ 10.7 µM) | 4 (≈ 10.7 µM)

Reference: ChEMBL document CHEMBL1134857, “The synthesis and biological evaluation of a novel series of antimicrobials of the oxazolidinone class” (Bioorg Med Chem Lett, 2002)
